Source: ChEMBL document CHEMBL1141853, “A cyclitol derivative as a replication inhibitor from the marine sponge Petrosia sp” (1999)
Values after ≈ are worked out from the molar mass of the structure shown. Active and inactive are the calls of the source. The calls are words filed in the database; no cut-off is given here.

Tests used:
XF498 = assay: Cytotoxicity against human XF498 cells; assay type: functional; settings: read-out: ED50 (the source's name)
SK-MEL-2 = assay: Cytotoxicity against human SK-MEL-2 cells; assay type: functional; settings: read-out: ED50 (the source's name)
[1] = target: T1, DNA topoisomerase 1 (Homo sapiens) (UniProt P11387); assay: Inhibition of human DNA topoisomerase 1 assessed as effect on relaxation of superhelical plasmid
T1 sequence (whole entry): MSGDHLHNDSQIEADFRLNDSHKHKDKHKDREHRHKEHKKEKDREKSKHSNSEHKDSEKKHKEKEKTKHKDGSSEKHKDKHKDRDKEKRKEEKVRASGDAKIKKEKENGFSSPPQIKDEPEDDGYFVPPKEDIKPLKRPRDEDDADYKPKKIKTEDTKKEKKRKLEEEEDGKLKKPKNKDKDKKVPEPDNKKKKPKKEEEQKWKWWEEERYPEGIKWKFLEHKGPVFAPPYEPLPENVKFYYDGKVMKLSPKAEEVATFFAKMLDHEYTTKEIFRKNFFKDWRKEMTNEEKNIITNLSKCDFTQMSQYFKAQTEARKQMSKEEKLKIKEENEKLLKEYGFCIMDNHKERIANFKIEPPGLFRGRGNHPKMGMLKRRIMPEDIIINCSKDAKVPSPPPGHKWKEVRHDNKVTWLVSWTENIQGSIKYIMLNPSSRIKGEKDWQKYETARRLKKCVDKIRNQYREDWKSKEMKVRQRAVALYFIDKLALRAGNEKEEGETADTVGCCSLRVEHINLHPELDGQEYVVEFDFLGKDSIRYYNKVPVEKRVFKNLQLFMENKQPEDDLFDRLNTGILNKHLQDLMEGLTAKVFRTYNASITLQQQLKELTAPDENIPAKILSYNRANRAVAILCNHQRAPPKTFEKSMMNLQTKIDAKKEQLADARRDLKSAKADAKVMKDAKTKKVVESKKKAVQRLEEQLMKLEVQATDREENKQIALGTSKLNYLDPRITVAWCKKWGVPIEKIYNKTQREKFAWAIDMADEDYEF

Simian virus 40 [2] = assay: Inhibition of SV40 DNA replication in human HeLa cells; assay type: functional, organism-based; settings: Betapolyomavirus macacae
Method in brief: (§1)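 Cell-free SV40 replication using HeLa cytosolic extract, SV40 T-Ag (0.6 µg) and SV40 origin pUC DNA (0.3 µg). Buffer is 40 mM creatine phosphate-di-Tris pH 7.7, creatine kinase, 7 mM MgCl2, 0.5 mM DTT, 4 mM ATP, rNTPs, dNTPs and 25 µM [3H]dTTP. Incubated 90 min at 37 °C; acid-insoluble radioactivity measured. Products separated on 1% agarose gel and autoradiographed.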

A549 = assay: Cytotoxicity against human A549 cells; assay type: functional; settings: read-out: ED50 (the source's name)
SK-OV-3 = assay: Cytotoxicity against human SKOV3 cells; assay type: functional; settings: read-out: ED50 (the source's name)
Simian virus 40 [3] = assay: Inhibition of SV40 DNA replication in human HeLa cells at 800 uM; assay type: functional; settings: Betapolyomavirus macacae, read-out: INH; method in brief: as §1
HCT-15 = assay: Cytotoxicity against human HCT-15 cells; assay type: functional; settings: read-out: ED50 (the source's name)

Question: `CCCCCCC(C)CCCCCCCCCOC[C@H](O)COC1[C@@H](O)[C@H](O)[C@@H](O)[C@@H]1O` (stereo partly drawn) [SACROTRIDE A] was tested. Which EC50 (XF498) did it give?
Answer: 9.8 µg/mL (≈ 21.2 µM)

Question: What about the EC50 (SK-MEL-2) of the same compound?
Answer: > 10 µg/mL

Question: And the Activity [1]?
Answer: inactive

Question: And the Activity (Simian virus 40 [2])?
Answer: Dose-dependent effect

Question: What about the EC50 (A549) of the same compound?
Answer: > 10 µg/mL

Question: What about the EC50 (SK-OV-3) of the same compound?
Answer: 9.5 µg/mL (≈ 20.5 µM)

Question: And the inhibition at 800 µM (Simian virus 40 [3])?
Answer: > 90%

Question: And the EC50 (HCT-15)?
Answer: 9.4 µg/mL (≈ 20.3 µM)
